Experiment [1] deals with T1, 5-hydroxytryptamine receptor 1A (Homo sapiens) (UniProt P08908).
T1 sequence (whole entry): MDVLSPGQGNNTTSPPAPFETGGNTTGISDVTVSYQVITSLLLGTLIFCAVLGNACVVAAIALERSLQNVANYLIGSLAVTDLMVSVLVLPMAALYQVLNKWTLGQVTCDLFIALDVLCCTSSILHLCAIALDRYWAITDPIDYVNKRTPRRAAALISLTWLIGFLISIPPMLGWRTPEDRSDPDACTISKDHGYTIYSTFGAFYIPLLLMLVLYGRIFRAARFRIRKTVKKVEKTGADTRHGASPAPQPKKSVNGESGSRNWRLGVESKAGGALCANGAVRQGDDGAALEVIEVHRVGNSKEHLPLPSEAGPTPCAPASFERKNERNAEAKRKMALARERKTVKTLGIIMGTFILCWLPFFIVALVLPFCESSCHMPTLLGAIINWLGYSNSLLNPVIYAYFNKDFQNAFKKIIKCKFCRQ
Description: Agonist activity at human recombinant 5-HT1A receptor expressed in HeLa cells after 30 mins by [35S]GTPgammaS binding assay. The experiment is classed as functional, cell-based. In a few lines: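 HeLa membranes expressing human 5-HT1A (50–70 µg protein) in 20 mM HEPES, 3 mM MgSO4, 120 mM NaCl pH 7.4 with 30 µM GDP; test drug 0.01 nM–10 µM, 20 min at 30 °C, then 200 pM [35S]GTPγS for 30 min at 30 °C. Nonspecific with 10 µM GTPγS; filtration and scintillation counting. Emax as % of maximal 8-OH-DPAT stimulation; pD2 = −log EC50.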
For orientation: GTPγS resists hydrolysis and so accumulates on activated G proteins.

Experiment [2] addresses T1, 5-hydroxytryptamine receptor 1A (Homo sapiens). Kind of experiment: Agonist activity at human recombinant 5-HT1A receptor expressed in HeLa cells after 30 mins by [35S]GTPgammaS binding assay relative to control. The format is functional, cell-based. In a few lines:
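HeLa membranes (50–70 µg protein) in 20 mM HEPES, 3 mM MgSO4, 120 mM NaCl, pH 7.4, preincubated 20 min at 30 °C with 30 µM GDP and drug (0.01 nM–10 µM), then 200 pM [35S]GTPγS added for 30 min at 30 °C. Nonspecific binding with 10 µM GTPγS. Filtration and scintillation counting. Data expressed as % increase over basal, 8-OH-DPAT maximum = 100%. Emax and pD2 derived.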

The target of experiment [3] is T2, Alpha-1A adrenergic receptor (Rattus norvegicus) (UniProt P43140).
T2 sequence (whole entry): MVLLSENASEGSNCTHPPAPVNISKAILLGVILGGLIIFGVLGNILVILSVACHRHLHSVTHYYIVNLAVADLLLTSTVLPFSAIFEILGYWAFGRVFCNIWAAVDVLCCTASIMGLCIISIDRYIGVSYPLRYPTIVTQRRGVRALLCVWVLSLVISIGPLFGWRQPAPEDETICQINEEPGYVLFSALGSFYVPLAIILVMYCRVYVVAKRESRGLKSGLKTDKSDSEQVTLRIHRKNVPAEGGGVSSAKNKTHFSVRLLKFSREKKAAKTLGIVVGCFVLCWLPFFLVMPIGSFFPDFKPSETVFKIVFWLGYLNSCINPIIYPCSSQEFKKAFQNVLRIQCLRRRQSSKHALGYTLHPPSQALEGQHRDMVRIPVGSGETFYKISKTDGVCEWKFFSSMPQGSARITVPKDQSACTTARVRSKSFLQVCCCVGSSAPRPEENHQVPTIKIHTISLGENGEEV
Kind of experiment: Antagonist activity at alpha1A adrenoceptor in Wistar rat vas deferans assessed as noradrenaline-induced contractions after 30 mins.

The target of experiment [4] is T3, Alpha-1D adrenergic receptor (Rattus norvegicus) (UniProt P23944).
T3 sequence (whole entry): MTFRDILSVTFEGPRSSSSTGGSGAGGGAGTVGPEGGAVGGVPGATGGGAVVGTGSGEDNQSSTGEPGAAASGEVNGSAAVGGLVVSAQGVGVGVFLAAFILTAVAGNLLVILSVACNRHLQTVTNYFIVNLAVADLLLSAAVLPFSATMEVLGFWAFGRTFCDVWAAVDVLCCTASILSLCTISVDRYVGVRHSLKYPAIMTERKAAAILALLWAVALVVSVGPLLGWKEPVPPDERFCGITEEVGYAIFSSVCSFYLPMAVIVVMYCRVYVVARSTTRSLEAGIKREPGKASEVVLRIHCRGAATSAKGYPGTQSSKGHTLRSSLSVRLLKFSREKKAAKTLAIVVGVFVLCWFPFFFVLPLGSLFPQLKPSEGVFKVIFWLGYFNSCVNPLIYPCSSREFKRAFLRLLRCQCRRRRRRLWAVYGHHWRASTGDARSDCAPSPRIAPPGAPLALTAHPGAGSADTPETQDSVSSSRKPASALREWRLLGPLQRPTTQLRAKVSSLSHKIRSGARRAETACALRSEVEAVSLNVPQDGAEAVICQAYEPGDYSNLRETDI
Kind of experiment: Antagonist activity at alpha1D adrenoceptor in Wistar rat thoracic aorta assessed as noradrenaline-induced contractions after 30 mins.

Experiment [5] is filed under the species Rattus norvegicus. Description: Selectivity ratio of Kb for alpha1D adrenoceptor in Wistar rat thoracic aorta to Kb for alpha1A adrenoceptor in Wistar rat vas deferans. The experiment is classed as tissue-based.
The species entered for experiment [6] is Rattus norvegicus. Kind of experiment: Selectivity ratio of Kb for alpha1D adrenoceptor in Wistar rat thoracic aorta to Kb for alpha1B adrenoceptor in Wistar rat spleen. The format is tissue-based.
Experiment [7] has as its target T4, Alpha-1B adrenergic receptor (Homo sapiens, UniProt P35368).
T4 sequence (P35368 whole entry): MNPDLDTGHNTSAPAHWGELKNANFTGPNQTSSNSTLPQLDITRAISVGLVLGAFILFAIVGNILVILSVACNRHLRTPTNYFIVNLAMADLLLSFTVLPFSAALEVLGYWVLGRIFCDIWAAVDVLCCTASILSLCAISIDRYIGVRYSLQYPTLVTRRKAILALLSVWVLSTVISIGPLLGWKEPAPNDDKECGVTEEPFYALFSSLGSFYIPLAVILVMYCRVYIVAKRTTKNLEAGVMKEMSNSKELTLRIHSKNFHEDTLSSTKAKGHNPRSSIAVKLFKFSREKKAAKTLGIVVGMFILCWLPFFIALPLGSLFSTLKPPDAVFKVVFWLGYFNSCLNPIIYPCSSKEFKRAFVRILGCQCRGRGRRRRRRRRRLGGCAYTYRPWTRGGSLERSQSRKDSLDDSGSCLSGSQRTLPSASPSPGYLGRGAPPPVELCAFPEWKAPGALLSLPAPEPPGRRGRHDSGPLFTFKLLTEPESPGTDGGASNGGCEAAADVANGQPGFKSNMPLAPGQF
Kind of experiment: Displacement of [3H]prazosin from human recombinant alpha1B adrenoceptor expressed in CHO cells after 30 mins by liquid scintillation counting. The format is cell-based. In outline: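 CHO cells were stably transfected by electroporation with each human α1 subtype. Membranes (70 µg protein) were incubated in 50 mM Tris pH 7.4 with 0.1–0.4 nM [3H]prazosin and competitor (1 pM–1 µM) for 30 min at 25 °C. Nonspecific binding with 10 µM tamsulosin. Filtration and scintillation counting. pKi from 2–3 experiments in duplicate.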
(In a radioligand displacement assay an active substance lowers the binding of a labelled ligand.)

Consider `COc1ccccc1N1CCN(CC2COC3(CCN(S(=O)(=O)c4ccc(C)cc4)CC3)O2)CC1` (stereo not given), for which the pD2 in experiment [1] amounted to 7.33. In addition, in experiment [2], the Emax was determined as 28%. The negative-log Kb (pKb) in experiment [3] is 7.4; in experiment [4] it was 6.96. Besides, the figures for the Ratio in experiment [5] and in experiment [6] were 0.36 and 0.11, respectively. In addition, in experiment [7], the Ki was 8.32 nM.
As to `COc1ccccc1N1CCN(CC2COC3(CCN(S(=O)(=O)c4cccc([N+](=O)[O-])c4)CC3)O2)CC1` (stereo not given), the pKb in experiment [3] is 7.97; in experiment [4], 7.98. Besides, the Ratio was determined as 1.02 in experiment [5] and 0.69 in experiment [6]. Further, in experiment [7], the Ki is 69.2 nM.
Take `COc1ccccc1N1CCN(CC2COC3(CCN(C(=O)C4CCCCC4)CC3)O2)CC1` (stereo not given): the pD2 in experiment [1] was determined as 7.29. In experiment [2], the Emax stood at 33%. Also, the pKb in experiment [3] is 6.95; in experiment [4], 7.02. For the same compound, the Ratio was 1.17 in experiment [5] and 0.49 in experiment [6]. Moreover, the Ki in experiment [7] was 110 nM.
For `COc1ccccc1N1CCN(CC2COC3(CCN(C(C)=O)CC3)O2)CC1` (stereo not given), the pKb in experiment [3] worked out at 7.17; in experiment [4], 6.48. The results for the Ratio in experiment [5] and in experiment [6] were 0.2 and 0.05, respectively. The Ki in experiment [7] was 1000 nM.
Regarding `COc1ccccc1N1CCN(CC2COC3(CCN(c4ccccn4)CC3)O2)CC1` (stereo not given), the pD2 in experiment [1] is 6.49. In addition, in experiment [2], the Emax was found to be 41%. Besides, the values for the pKb in experiment [3] and in experiment [4] were 7.63 and 6.87, respectively. Further, the values for the Ratio in experiment [5] and in experiment [6] were 0.17 and 0.1, respectively. Moreover, in experiment [7], the Ki was 1000 nM.
Take `COc1ccccc1N1CCN(CC2COC3(CCS(=O)(=O)CC3)O2)CC1` (stereo not given): the pKb worked out at 7.34 in experiment [3] and 7.2 in experiment [4]. The Ratio stood at 0.72 in experiment [5] and 0.34 in experiment [6]. In addition, the Ki in experiment [7] is 288 nM.
For `COc1ccccc1N1CCN(CC2COC3(CCN(C(=O)NC(C)(C)C)CC3)O2)CC1` (stereo not given), in that order: 7.63, 6.53, 0.08, 0.13 and 129 nM.
In the case of `COc1ccccc1N1CCN(CC2COC3(CCOCC3)O2)CC1` (stereo not given), the pD2 in experiment [1] was 6.82. For the same compound, in experiment [2], the Emax was determined as 31%. For the same compound, the values for the pKb in experiment [3] and in experiment [4] were 7.55 and 7.33, respectively. Also, the Ratio in experiment [5] was determined as 0.6; in experiment [6], 1.44. Further, the Ki in experiment [7] was 324 nM.
Turning to `COc1ccccc1N1CCN(CC2COC3(CCCCC3)O2)CC1` (stereo not given), the pD2 in experiment [1] was determined as 8.61. Moreover, in experiment [2], the Emax worked out at 48%. For the same compound, the pKb in experiment [3] worked out at 6.78; in experiment [4] it was 7.88. Moreover, the Ratio is 12.6 in experiment [5] and 14.4 in experiment [6]. The Ki in experiment [7] is 126 nM.
On to `COc1ccccc1N1CCN(CC2COC3(CCN(S(=O)(=O)c4ccc(OC(F)(F)F)cc4)CC3)O2)CC1` (stereo not given), for which the figures for the pKb in experiment [3] and in experiment [4] were 6.98 and 7.37, respectively. Further, the Ratio was determined as 2.45 in experiment [5] and 0.42 in experiment [6]. For the same compound, in experiment [7], the Ki was 148 nM.
For `COc1ccccc1N1CCN(CC2COC3(CCN(S(=O)(=O)c4ccc(Cl)cc4)CC3)O2)CC1` (stereo not given), in that order: 7.24, 7.37, 1.35, 1.02 and 69.2 nM.
For `COc1ccccc1N1CCN(CC2COC3(CCN(S(=O)(=O)c4ccccc4)CC3)O2)CC1` (stereo not given), in that order: 7.48, 7.05, 0.37, 0.13 and 85.1 nM.
The matching figures for `COc1ccccc1N1CCN(CC2COC3(CCN(C(=O)C4CCCN4)CC3)O2)CC1` (stereo not given): 7.43, 6.71, 0.19, 0.07 and 158 nM.
Turning to `COc1ccccc1N1CCN(CC2COC3(CCN(C(=O)C(F)(F)F)CC3)O2)CC1` (stereo not given), the pKb came out at 6.97 in experiment [3] and 7.5 in experiment [4]. For the same compound, the values for the Ratio in experiment [5] and in experiment [6] were 3.39 and 0.31, respectively. Further, the Ki in experiment [7] is 1000 nM.
The matching figures for `COc1ccccc1N1CCN(CC2COC3(CCN(C(=O)c4ccc(C(F)(F)F)cc4)CC3)O2)CC1` (stereo not given): 7.79, 7.29, 0.31, 0.09 and 63.1 nM.
The matching figures for `COc1ccccc1N1CCN(CC2COC3(CCN(C(=O)c4ccccc4)CC3)O2)CC1` (stereo not given): 7.71, 7.45, 0.55, 0.18 and 67.6 nM.
The matching figures for `COc1ccccc1N1CCN(CC2COC3(CCN(S(=O)(=O)c4cccs4)CC3)O2)CC1` (stereo not given): 7.46, 7.27, 0.64, 0.16 and 85.1 nM.
Regarding `COc1ccccc1N1CCN(CC2COC3(CCN(S(C)(=O)=O)CC3)O2)CC1` (stereo not given), the pKb was 7.41 in experiment [3] and 7.18 in experiment [4]. For the same compound, the figures for the Ratio in experiment [5] and in experiment [6] were 0.59 and 0.52, respectively. Besides, the Ki in experiment [7] was 363 nM.
For `COc1ccccc1N1CCN(CC2COC3(CCNCC3)O2)CC1` (stereo not given), in that order: 7.74, 6.89, 0.14, 0.13 and 42.7 nM.

Broadly, the Emax is the maximal effect, on the per cent scale that the assay sets. A word on the pKb: it is −log10 of the Kb, conventionally taken in molar units. As usually defined, the Ki is the equilibrium dissociation constant of an inhibitor or competing ligand from its target.

These data come from ChEMBL document CHEMBL3351355, “Structure-affinity/activity relationships of 1,4-dioxa-spiro[4.5]decane based ligands at α1 and 5-HT1A receptors” (Eur J Med Chem, 2014).
